# GASC-1 inh: inhibitors of human GASC-1 (JMJD2C) demethylase; 0.069% of 330,000 active; Q9H3R0; inhibition, % at 2.35 µM; AID 2099; GST-JMJD2C(1-420) H3K9me3 demethylation, DELFIA europium;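 active = more than half of a compound's replicate wells show inhibition beyond 50%, single wells judged on their own value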;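 note: signal counts dimethyl H3K9 product captured on neutravidin plate; 0% = median of DMSO wells and 100% = 0.3 times that DMSO median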
# SR-BI HDL uptake: inhibitors of mouse SR-BI mediated HDL lipid uptake; ldlA[mSR-BI] CHO cells, DiI-HDL uptake fluorescence, 3 h; Q61009; 0.96% of 320,000 active; inhibition, % at 12.5 µM;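 active = mean replicate inhibition of at least 70% and a set share of replicates each scoring 70 or more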;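 note: 0% = median of neutral control wells and 100% = median of positive control wells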
# Target sequence (Q61009 whole entry, looked up): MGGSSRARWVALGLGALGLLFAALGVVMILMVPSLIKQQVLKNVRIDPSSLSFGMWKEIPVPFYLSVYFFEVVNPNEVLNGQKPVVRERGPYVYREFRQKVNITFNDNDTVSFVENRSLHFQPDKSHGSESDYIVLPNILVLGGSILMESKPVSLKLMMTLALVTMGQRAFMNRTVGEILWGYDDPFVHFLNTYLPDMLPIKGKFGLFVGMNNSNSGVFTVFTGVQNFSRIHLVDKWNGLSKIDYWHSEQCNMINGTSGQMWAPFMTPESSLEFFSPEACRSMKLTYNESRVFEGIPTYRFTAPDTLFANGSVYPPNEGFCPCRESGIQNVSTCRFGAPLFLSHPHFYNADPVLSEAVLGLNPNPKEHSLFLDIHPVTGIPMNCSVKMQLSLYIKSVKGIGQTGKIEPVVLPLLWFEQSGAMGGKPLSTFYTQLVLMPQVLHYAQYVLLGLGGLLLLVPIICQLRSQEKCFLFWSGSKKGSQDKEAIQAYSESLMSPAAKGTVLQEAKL
# AHR activator: human AHR activation | P35869 | AHR-responsive luciferase reporter cells, luminescence | activation, % at 5 µM | 2.5% of 320,000 active | AID 2796; in the data active = activation above about 47%;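 note: 0% = vehicle wells and 100% = reference agonist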
# SR-BI DiI-HDL act: SR-BI HDL lipid transfer activation | CHO ldlA[mSR-BI] cells, DiI-HDL uptake fluorescence, 3 h; 100 = double the neutral-control signal | activation, % at 12.5 µM | AID 504775 | 0.096% of 320,000 active;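 active = mean replicate activation of at least 60% and every replicate at or above 60%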;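 note: 0% = median plate neutral-control signal and 100% = twice that signal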
#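 Test system: SR-BI-overexpressing, LDLR-lacking CHO cells; Also added: labelled HDL, 10 µg/mL; Measured by: bottom-read cell fluorescence after medium removal, ex 550/em 595 nm; Timing: 3 h uptake period with compound, 37 °C; Buffer or medium: F12, 0.5% BSA, 25 mM HEPES; Doses: single compound concentration, delivered by pin transfer.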
# FXN GAA850 act: frataxin GAA850 promoter activation | HEK293 lucGAA850 FXN promoter luciferase reporter, 24 h; percent of 10 µM SAHA response | activation, % at 6 µM | 0.56% of 360,000 active;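 active = activation above the average of all compounds screened plus 3 SD, cutoff fixed separately per campaign, cut at about 7.5% in these data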;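 note: 0% = DMSO wells and 100% = 10 µM SAHA wells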
# AHR act confirm: human AHR activation, confirmation; shares compounds with AHR activator; human cells, AHR-responsive luciferase reporter, luminescence; activation, % at 9 µM; 87% of 2,300 active; in the data active = activation above about 49%;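 note: HepG2 hepatoma cells carrying a DRE-driven firefly luciferase reporter; 0% = vehicle wells and 100% = reference agonist wells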
# PXR counter: PXR activation, counter-screen for AHR activators; cell-based PXR reporter, luciferase luminescence; 88% of 2,300 active; AID 434939; shares compounds with AHR activator; activation, % at 11.6 µM; in the data active = activation above about 11%;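 note: human hepatoma DPX-2 cells expressing full-length human PXR; 0% = DMSO and 100% = reference agonist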
# Numbers without * were called inactive; ? = inconclusive; . = not tested or not shown. A selection: hits, their analogues and other compounds. The true share with any hit is near 3.7%.
SMILES,GASC-1 inh,SR-BI HDL uptake,AHR activator,SR-BI DiI-HDL act,FXN GAA850 act,AHR act confirm,PXR counter
COc1ccc(/C=C/C(=O)Oc2ccc(C=O)cc2OC)cc1,3.2,-4.6,-0.6,4.6,0.9,.,.
Cc1cc(C(=O)N/N=C/c2c[nH]c3ccccc23)cs1,2.6,-0.3,32.0,0.3,1.9,.,.
Cc1[nH]c2ccccc2c1/C=N/NC(=O)Cc1cccs1,13.3,19.5,100.1*,-19.5,0.5,72.1*,37.6*
O=C1c2ccccc2C(=O)N1CCC#C/C=C1\c2ccccc2C(=O)N1c1ccccc1,.,.,.,.,-1.0,.,.
Cn1c(=O)n(CCc2ccccc2)c(=O)c2c1nc1n2CCCN1Cc1ccccc1,-42.4,32.3,119.1*,-32.3,-1.0,82.6*,149.5*
c1ccc(-c2nc3cc4ccccc4cc3[nH]2)nc1,-16.2,2.4,113.5*,-2.4,0.2,44.3,23.4*
COc1ccc(OCc2cc(C(=O)N3CCSCC3)no2)c(Cl)c1,-0.6,-13.5,1.7,13.5,2.6,.,.
COc1ccccc1C1CC(c2cccs2)=NN1C(=O)CCC(=O)O (stereo not given),-36.4,-5.1,5.7,5.1,0.5,.,.
CCn1c(=O)c(C(=O)NCc2ccccc2)c(O)c2ccccc21,21.2,-10.6,6.8,10.6,2.0,.,.
Cc1cccc(-n2nc(CC#N)c(C#N)c2N)c1,44.7,-5.7,14.5,5.7,1.4,.,.
N#Cc1c(F)cccc1N1CCN(Cc2ccc3c(c2)OCO3)CC1,-9.9,0.4,-3.4,-0.4,3.5,.,.
CCc1ccc2[nH]c3nc(N/N=C/c4ccc(O)cc4O)nnc3c2c1,0.6,3.1,83.3*,-3.1,1.2,89.7*,.
CCOc1ccc(-c2noc(-c3ccncc3)n2)cc1OCC,-3.9,23.5,6.4,-23.5,0.8,.,.
O=C1CCN(Cc2ccccc2)C=C1c1ccc2ccccc2c1,.,14.0,83.5*,-14.0,2.8,108.0*,39.6*
CN(C(=O)c1cc([N+](=O)[O-])ccc1NCc1cccnc1)c1ccccc1,13.3,-4.1,80.4*,4.1,-0.2,72.2*,87.9*
O=C(Nc1ccccc1N1CCOCC1)c1cccc(S(=O)(=O)N2CCOCC2)c1,2.7,-4.9,1.0,4.9,0.9,.,.
Cc1cc2ccccn2c1C(=O)Nc1ccc(Cl)cc1,-1.0,42.1,37.7,-42.1,2.0,.,.
COc1ccc(C(=O)c2oc3ccccc3c2N)cc1,-2.6,55.8,81.6*,-55.8,5.7,133.2*,12.2*
COc1ccc(Cl)cc1Nc1nc(-c2sc(NC(=O)c3ccco3)nc2C)cs1,19.0,88.6*,106.5*,-88.6,-0.4,75.3*,20.6*
COCCNC(=O)c1cc2c(-c3ccccc3F)nn(C)c2s1,14.2,47.6,98.0*,-47.6,-1.6,121.6*,23.6*
Cc1ccc2nc(-c3cccnc3)oc2c1,4.5,-7.6,88.6*,7.6,5.5,105.9*,30.7*
O=C(NCSc1ccnc(SCNC(=O)c2ccc(F)cc2)n1)c1ccc(F)cc1,1.2,-4.1,-0.2,4.1,0.4,.,.
O=C(c1ccc2c(=O)n3c(nc2c1)CCCCC3)N1CCc2ccccc21,-1.7,-13.7,7.8,13.7,1.0,.,.
O=C(Nc1nccs1)c1cc2c(s1)-c1ccccc1OC2,3.6,23.8,150.0*,-23.8,2.6,114.8*,20.3*
Cn1c(=O)c2c(nc(N/N=C3\CCCc4ccccc43)n2Cc2ccc(F)cc2)n(C)c1=O,-7.3,6.9,94.7*,-6.9,0.3,88.8*,40.3*
SMILES,GASC-1 inh,SR-BI HDL uptake,AHR activator,SR-BI DiI-HDL act,FXN GAA850 act,AHR act confirm,PXR counter
CN(C)S(=O)(=O)Oc1ccccc1C(=O)Nc1cccc(C(F)(F)F)c1,-13.6,30.0,82.3*,-30.0,-0.8,100.5*,55.1*
O=C(Nc1nc2ccc(Cl)cc2s1)C1CC1,-7.0,8.3,113.8*,-8.3,3.7,76.9*,19.3*
Cc1ccc(S(=O)(=O)N2CCC(C(=O)NCCCN3CCOCC3)CC2)cc1,-5.8,-15.7,-0.9,15.7,0.3,.,.
CN(C)NC1=CC(=[N+]2CCCC2)CC(C)(C)C1,25.9,10.5,-0.6,-10.5,1.4,.,.
C/C(=C/C(=O)Nc1cccc(F)c1)N1CCCC1,0.9,-8.8,0.7,8.8,-0.3,.,.
CCCCN(C(=O)C1=CC=CN2CCS(=O)(=O)N=C12)c1ccccc1,.,-22.3,.,22.3,2.2,.,.
CCn1ncc(Br)c1C(=O)Nc1ccc(OC(F)(F)F)cc1,-11.5,8.0,95.7*,-8.0,1.9,91.4*,20.5*
CCn1ncc(Br)c1C(=O)Nc1ccccc1C(F)(F)F,-5.9,.,88.2*,.,-0.3,91.9*,23.4*
CC(C)CC(=O)NC(=S)Nc1cccc(NC(=O)c2ccccc2)c1,8.1,30.9,5.5,-30.9,-0.2,.,.
COc1cc(NC(=O)C(C)Oc2ccccc2)c(OC)cc1NC(=O)c1ccccc1 (stereo not given),-4.6,51.0,82.0*,-51.0,2.5,99.8*,14.1*
Cn1nc(-c2ccc(Cl)cc2)c2cc(C(=O)N3CCN(c4ccccn4)CC3)sc21,8.4,0.9,106.2*,-0.9,-0.7,71.2*,45.5*
N#C/C(=C/c1ccc(Sc2nc3ccccc3[nH]2)o1)c1cccc(Br)c1,3.8,0.4,82.6*,-0.4,2.2,42.5,83.7*
Cc1cc(NC(=O)c2cc(-c3ccncc3)nc3ccccc23)ccc1Br,-6.4,?,35.6,-72.2,0.8,.,.
CCOC(=O)c1c(C)[nH]c(C(=O)N/N=C\c2ccccc2Cl)c1C,5.4,.,81.5*,.,-4.3,73.3*,14.7*
COc1cccc(Nc2ccc(-n3ccnc3)nn2)c1,2.4,12.1,81.0*,-12.1,2.2,79.1*,16.2*
CCN(C(=O)Cn1cc(C(F)(F)F)ccc1=O)c1c(N)n(Cc2ccccc2)c(=O)[nH]c1=O,-1.8,-33.6,1.2,33.6,1.0,.,.
COc1ccc(NC(=O)Nc2cccnc2)c(OC)c1,-4.7,-10.5,91.0*,10.5,-0.7,114.7*,11.5*
CCOc1cccc(/C=C/c2ccc3cccc(O)c3n2)c1O,-4.4,14.1,96.3*,-14.1,3.2,109.2*,7.8
Cc1cc(Nc2ccccc2Cl)n2nnnc2n1,3.7,-26.8,0.7,26.8,2.4,.,.
O=c1c2ccccc2nc2c3ccccc3c(NCc3ccccn3)nn12,1.9,-24.3,118.5*,24.3,1.1,113.0*,128.1*
COc1ccc(C)c2sc(NNC(=O)COc3ccccc3)nc12,9.3,.,79.5*,.,.,98.6*,14.6*

# Screening results deposited in PubChem by several laboratories.
